Laboratory results: ChEMBL document CHEMBL3739417, “Synthesis and biological evaluation of novel 4,5-disubstituted 2H-1,2,3-triazoles as cis-constrained analogues of combretastatin A-4” (2015)

Assays:
Type in all cases: functional
[1] = test system: A498; experiment: Growth inhibition of human A498 cells after 48 hrs by sulforhodamine B assay; conditions: A498, 48 h
Method in brief: (§1)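 NCI-60 sulforhodamine B screen. Compounds were first tested at a single dose of 10⁻⁵ M; hits, defined as ≥60% growth inhibition in at least eight lines, went on to a five-concentration dose–response. SRB optical density was read before and 48 h after exposure to compound or vehicle. Percentage growth was calculated from OD.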

[2] = Growth inhibition of human RPMI8226 cells after 48 hrs by sulforhodamine B assay; conditions: RPMI-8226, 48 h
Method in brief: (§2)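 NCI-60 panel screen by SRB assay (Rubinstein method). Percentage growth taken from optical density of SRB colour, read before and 48 hrs after exposure to compound or vehicle control. All analogues first screened at 10^-5 M. Analogues giving 60% growth inhibition at that level in at least eight lines then went to a five-concentration dose-response study.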

[3] = test system: NCI-H23; experiment: Growth inhibition of human NCI-H23 cells after 48 hrs by sulforhodamine B assay; conditions: NCI-H23, 48 h; method in brief: as §2
[4] = Growth inhibition of human DU145 cells after 48 hrs by sulforhodamine B assay; conditions: DU-145, 48 h; method in brief: as §2
[5] = Growth inhibition of human SF268 cells after 48 hrs by sulforhodamine B assay; conditions: SF-268, 48 h; method in brief: as §2
[6] = test system: MDA-MB-435; experiment: Growth inhibition of human MDA-MB-435 cells after 48 hrs by sulforhodamine B assay; conditions: MDA-MB-435, 48 h; method in brief: as §1
[7] = Growth inhibition of human NCI-ADR-RES cells after 48 hrs by sulforhodamine B assay; method in brief: as §2
[8] = Growth inhibition of human HCT15 cells after 48 hrs by sulforhodamine B assay; conditions: HCT-15, 48 h; method in brief: as §2
[9] = Growth inhibition of human SNB75 cells after 48 hrs by sulforhodamine B assay; conditions: SNB-75, 48 h; method in brief: as §2
[10] = Growth inhibition of human IGROV1 cells after 48 hrs by sulforhodamine B assay; conditions: IGROV-1, 48 h; method in brief: as §2
[11] = test system: CAKI-1; experiment: Growth inhibition of human CAKI-1 cells after 48 hrs by sulforhodamine B assay; conditions: CAKI-1, 48 h; method in brief: as §2
[12] = Growth inhibition of human HCT116 cells after 48 hrs by sulforhodamine B assay; conditions: HCT-116, 48 h; method in brief: as §2
[13] = test system: HT-29; experiment: Growth inhibition of human HT-29 cells after 48 hrs by sulforhodamine B assay; conditions: HT-29, 48 h; method in brief: as §2
[14] = test system: A549; experiment: Growth inhibition of human A549/ATCC cells after 48 hrs by sulforhodamine B assay; conditions: A549, 48 h; method in brief: as §2
[15] = Growth inhibition of human LOXIMVI cells after 48 hrs by sulforhodamine B assay; conditions: LOX IMVI; method in brief: as §2
[16] = test system: MDA-MB-231; experiment: Growth inhibition of human MDA-MB-231 cells after 48 hrs by sulforhodamine B assay; conditions: MDA-MB-231, 48 h; method in brief: as §2
[17] = Growth inhibition of human UO31 cells after 48 hrs by sulforhodamine B assay; conditions: UO-31, 48 h; method in brief: as §2
[18] = test system: NCI-H460; experiment: Growth inhibition of human NCI-H460 cells after 48 hrs by sulforhodamine B assay; conditions: NCI-H460, 48 h; method in brief: as §2
[19] = Growth inhibition of human SF295 cells after 48 hrs by sulforhodamine B assay; conditions: SF-295, 48 h; method in brief: as §2
[20] = test system: SR; experiment: Growth inhibition of human SR cells after 48 hrs by sulforhodamine B assay; method in brief: as §2
[21] = test system: 786-0; experiment: Growth inhibition of human 786-0 cells after 48 hrs by sulforhodamine B assay; conditions: 786-0, 48 h; method in brief: as §2
[22] = Growth inhibition of human HCC2998 cells after 48 hrs by sulforhodamine B assay; conditions: HCC 2998, 48 h; method in brief: as §2
[23] = test system: KM12; experiment: Growth inhibition of human KM12 cells after 48 hrs by sulforhodamine B assay; conditions: KM12, 48 h; method in brief: as §2
[24] = test system: ACHN; experiment: Growth inhibition of human ACHN cells after 48 hrs by sulforhodamine B assay; method in brief: as §2
[25] = Growth inhibition of human MOLT4 cells after 48 hrs by sulforhodamine B assay; conditions: MOLT-4, 48 h; method in brief: as §2
[26] = Growth inhibition of human SW620 cells after 48 hrs by sulforhodamine B assay; conditions: SW-620, 48 h; method in brief: as §2
[27] = test system: U-251; experiment: Growth inhibition of human U251 cells after 48 hrs by sulforhodamine B assay; conditions: U-251, 48 h; method in brief: as §2
[28] = Growth inhibition of human OVCAR3 cells after 48 hrs by sulforhodamine B assay; conditions: OVCAR-3, 48 h; method in brief: as §1
[29] = Growth inhibition of human COLO205 cells after 48 hrs by sulforhodamine B assay; conditions: COLO 205, 48 h; method in brief: as §2
[30] = Growth inhibition of human PC3 cells after 48 hrs by sulforhodamine B assay; conditions: PC-3, 48 h; method in brief: as §2
[31] = Growth inhibition of human HOP92 cells after 48 hrs by sulforhodamine B assay; conditions: HOP-92, 48 h; method in brief: as §2
[32] = test system: MDA-MB-468; experiment: Growth inhibition of human MDA-MB-468 cells after 48 hrs by sulforhodamine B assay; conditions: MDA-MB-468, 48 h; method in brief: as §2
[33] = Growth inhibition of human SKOV3 cells after 48 hrs by sulforhodamine B assay; conditions: SK-OV-3, 48 h; method in brief: as §2
[34] = test system: MCF7; experiment: Growth inhibition of human MCF7 cells after 48 hrs by sulforhodamine B assay; conditions: MCF7, 48 h; method in brief: as §2
[35] = test system: SK-MEL-2; experiment: Growth inhibition of human SK-MEL-2 cells after 48 hrs by sulforhodamine B assay; conditions: SK-MEL-2, 48 h; method in brief: as §2
[36] = Growth inhibition of human HL-60(TB) cells after 48 hrs by sulforhodamine B assay; conditions: HL-60, 48 h; method in brief: as §2
[37] = test system: CCRF-CEM; experiment: Growth inhibition of human CCRF-CEM cells after 48 hrs by sulforhodamine B assay; method in brief: as §2
[38] = read-out: LD50 (the source's name)

COc1ccc(-c2n[nH]nc2-c2cc(OC)cc(OC)c2)cc1
GI50 [1]: < 10 nM | LC50 (50% net cell kill) ([1]; read-out: LD50): > 100000 nM | GI50 [2]: 37 nM | CC50 [2, 38]: > 100000 nM | GI50 [3]: 38 nM | LC50 (concentration giving 50% cell kill) ([3]; read-out: LD50): > 100000 nM | GI50 [4]: 45 nM | CC50 [4, 38]: > 100000 nM | GI50 [5]: 177 nM | CC50 [5, 38]: > 100000 nM | GI50 [6]: < 10 nM | TGI [6]: 10 nM | LC50 (concentration killing 50% of cells) ([6]; read-out: LD50): > 100000 nM | GI50 [7]: < 10 nM | CC50 [7, 38]: > 100000 nM | GI50 [8]: < 10 nM | CC50 [8, 38]: > 100000 nM | GI50 [9]: 14 nM | CC50 [9, 38]: > 100000 nM | GI50 [10]: 51 nM | CC50 [10, 38]: > 100000 nM | GI50 [11]: 50 nM | CC50 [11, 38]: > 100000 nM | GI50 [12]: < 10 nM | CC50 [12, 38]: > 100000 nM | GI50 [13]: 48 nM | LC50 (concentration killing 50% of cells) ([13]; read-out: LD50): > 100000 nM | GI50 [14]: 37 nM | CC50 [14, 38]: > 100000 nM | GI50 [15]: 76 nM | CC50 [15, 38]: > 100000 nM | GI50 [16]: 46 nM | CC50 [16, 38]: > 100000 nM | GI50 [17]: 20 nM | LC50 (concentration killing 50% of cells) ([17]; read-out: LD50): > 100000 nM | GI50 [18]: 34 nM | CC50 [18, 38]: > 100000 nM | GI50 [19]: 11 nM | CC50 [19, 38]: > 100000 nM | GI50 [20]: < 10 nM | LC50 (concentration giving 50% net cell kill) ([20]; read-out: LD50): > 100000 nM | GI50 [21]: 15 nM | LC50 (concentration killing 50% of cells) ([21]; read-out: LD50): > 100000 nM | GI50 [22]: 46 nM | CC50 [22, 38]: > 100000 nM | GI50 [23]: 30 nM | LC50 (concentration killing 50% of cells) ([23]; read-out: LD50): > 100000 nM | GI50 [24]: 145 nM | CC50 [24, 38]: > 100000 nM | GI50 [25]: 48 nM | CC50 [25, 38]: > 100000 nM | GI50 [26]: 30 nM | LD50 (concentration killing 50% of cells) [26]: > 100 µM | GI50 [27]: 38 nM | CC50 [27, 38]: > 100000 nM | GI50 [28]: 24 nM | LC50 (concentration giving 50% net cell kill) ([28]; read-out: LD50): > 100000 nM | GI50 [29]: 149 nM | CC50 [29, 38]: > 100000 nM | GI50 [30]: 42 nM | CC50 [30, 38]: > 100000 nM | GI50 [31]: < 10 nM | CC50 [31, 38]: > 100000 nM | GI50 [32]: 23 nM | CC50 [32, 38]: > 100000 nM | GI50 [33]: 46 nM | LC50 (concentration killing 50% of cells) ([33]; read-out: LD50): > 100000 nM | GI50 [34]: 25 nM | CC50 [34, 38]: > 100000 nM | GI50 [35]: 56 nM | CC50 [35, 38]: > 100000 nM | GI50 [36]: 23 nM | CC50 [36, 38]: > 100000 nM | GI50 [37]: 32 nM | LC50 (concentration killing 50% of cells) ([37]; read-out: LD50): > 100000 nM
